Measured values taken from ChEMBL document CHEMBL3112446, “Discovery and optimization of a new class of pyruvate kinase inhibitors as potential therapeutics for the treatment of methicillin-resistant Staphylococcus aureus infections” (Bioorg Med Chem, 2014).
Values after ≈ are worked out from the molar mass of the structure shown.

What was measured:
[1] = target: Pyruvate kinase PKLR (Homo sapiens) (UniProt P30613); experiment: Inhibition human pyruvate kinase L at 10 uM
Method in brief: (§1)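 His-tagged recombinant human PK isoforms were used. Compounds were diluted in 100% DMSO and tested at 10 µM, the highest concentration tested. Values are percent inhibition of enzymatic activity.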

[2] = target: Pyruvate kinase PKLR (Homo sapiens) (UniProt P30613); experiment: Inhibition human pyruvate kinase R at 10 uM; method in brief: as §1
[3] = target: Pyruvate kinase PKM (Homo sapiens) (UniProt P14618); experiment: Inhibition human pyruvate kinase M2 at 10 uM; method in brief: as §1
[4] = target: Pyruvate kinase PKM (Homo sapiens) (UniProt P14618); experiment: Inhibition human pyruvate kinase M1 at 10 uM; method in brief: as §1
[5] = tested on: Staphylococcus aureus; experiment: Antibacterial activity against Staphylococcus aureus ATCC 29213 by two fold serial dilution method; assay type: functional
[6] = Inhibition of methicillin-resistant Staphylococcus aureus pyruvate kinase
Method in brief: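 His-tagged MRSA PK. Compounds diluted in 100% DMSO. IC50 calculated from a triplicate 15-point titration.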

[7] = tested on: Staphylococcus aureus; experiment: Inhibition of methicillin-resistant Staphylococcus aureus pyruvate kinase at 10 uM
Method in brief: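 His-tagged MRSA PK. Compounds diluted in 100% DMSO. Percent inhibition reported at the highest concentration tested, 10 µM.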

Sequence of Pyruvate kinase PKM (Homo sapiens) (P14618 2-531 limits assumed): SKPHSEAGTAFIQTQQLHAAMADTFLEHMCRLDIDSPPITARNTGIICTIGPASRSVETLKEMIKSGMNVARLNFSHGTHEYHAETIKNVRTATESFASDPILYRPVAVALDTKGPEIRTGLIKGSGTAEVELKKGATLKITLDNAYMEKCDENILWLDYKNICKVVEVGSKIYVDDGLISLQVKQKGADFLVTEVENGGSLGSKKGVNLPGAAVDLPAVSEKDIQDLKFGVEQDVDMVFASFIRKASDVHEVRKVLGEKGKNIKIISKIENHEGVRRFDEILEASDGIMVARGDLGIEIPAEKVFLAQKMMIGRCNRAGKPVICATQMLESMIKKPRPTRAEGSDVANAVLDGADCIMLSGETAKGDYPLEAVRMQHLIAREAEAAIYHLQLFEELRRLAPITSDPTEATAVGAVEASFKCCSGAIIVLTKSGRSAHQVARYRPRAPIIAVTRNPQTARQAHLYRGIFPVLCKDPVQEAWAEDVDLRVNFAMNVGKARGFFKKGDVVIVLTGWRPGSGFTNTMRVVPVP
Sequence of Pyruvate kinase PKLR (Homo sapiens) (P30613 whole entry, looked up, canonical isoform): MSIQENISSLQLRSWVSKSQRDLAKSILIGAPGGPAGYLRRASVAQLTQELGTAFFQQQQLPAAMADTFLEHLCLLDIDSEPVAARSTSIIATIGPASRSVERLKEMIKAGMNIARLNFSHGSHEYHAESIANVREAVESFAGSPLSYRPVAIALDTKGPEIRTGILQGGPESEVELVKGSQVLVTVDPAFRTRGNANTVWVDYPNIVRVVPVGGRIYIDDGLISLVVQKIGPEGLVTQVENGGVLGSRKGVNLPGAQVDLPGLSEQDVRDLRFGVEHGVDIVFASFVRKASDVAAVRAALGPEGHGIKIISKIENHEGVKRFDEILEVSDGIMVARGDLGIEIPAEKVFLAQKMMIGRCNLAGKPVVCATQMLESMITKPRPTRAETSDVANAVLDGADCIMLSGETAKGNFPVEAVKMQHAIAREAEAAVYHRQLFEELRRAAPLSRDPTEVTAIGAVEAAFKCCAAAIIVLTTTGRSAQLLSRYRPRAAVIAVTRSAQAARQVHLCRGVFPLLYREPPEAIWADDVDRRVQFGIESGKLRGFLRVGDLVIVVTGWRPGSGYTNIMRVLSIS

Row | SMILES | inhibition [1] [%] | inhibition [2] [%] | inhibition [3] [%] | inhibition [4] [%] | MIC>98 [5] [µg/mL] | IC50 ([6]; read-out: IC50) [nM] | inhibition [7] [%] | IC50 [6]
1 | Brc1ccc2c(c1)cc(-c1cc3ccc(Br)cc3[nH]1)n2CCN1CCOCC1 | 32.1 | 50.7 | 3.5 | 13.1 | >64 | 1.2 | 101 | 
2 | Cn1c(-c2cc3cc(Br)ccc3[nH]2)cc2ccc(Br)cc21 |  |  |  |  |  |  | 25 | Not Active
3 | COc1cc(-c2cc3ccccc3[nH]2)ccc1-c1cc2ccc(Br)cc2[nH]1 | 4.3 | 13.5 | 14.6 | 7.3 | >64 | 2.1 | 62.2 | 
4 | Brc1ccc2cc(/C=C/c3cc4ccc(Br)cc4[nH]3)[nH]c2c1 |  |  |  |  | >64 | 3.9 |  | 
5 | Brc1ccc2cc(-c3nc4ccccc4s3)[nH]c2c1 | 7.8 | 21.6 | 3 | 12.4 | >64 | 152 | 89.8 | 
6 | Brc1ccc2[nH]c(-c3nc4ccc(Br)cc4s3)cc2c1 |  |  |  |  | >64 | 4.1 |  | 
7 | Brc1ccc2[nH]c(-c3cc4ccccc4o3)cc2c1 |  |  |  |  |  |  | 45 | 
8 | Brc1ccc2cc(-c3cc4ccccc4[nH]3)[nH]c2c1 |  |  |  |  | 2 (≈ 6.43 µM) | 21.4 |  | 
9 | Cn1c(C#Cc2cc3ccc(Br)cc3[nH]2)cc2ccc(Br)cc21 |  |  |  |  | >64 | 13.7 |  | 
10 | Brc1ccc2cc(-c3cc4ccccc4o3)[nH]c2c1 | -6 | -5.5 | 0.4 | 5.3 | >64 | 108 | 95.9 | 
11 | Cn1c(C#Cc2cc3ccc(Br)cc3n2C)cc2ccc(Br)cc21 |  |  |  |  |  |  | 27 | 
12 | Cn1c(-c2cc3ccc(Br)cc3[nH]2)cc2cc(Br)ccc21 | 2.8 | 2.7 | 9.1 | 13.9 | >64 | 1 | 99 | 
13 | Brc1ccc2cc(-c3cc4ccccc4s3)[nH]c2c1 |  |  |  |  | >64 | 14 |  | 
14 | Brc1ccc2[nH]c(-c3nc4ccccc4s3)cc2c1 |  |  |  |  | >64 | 358 |  | 
15 | Brc1ccc2[nH]c(/C=C/c3cc4ccc(Br)cc4[nH]3)cc2c1 |  |  |  |  | >64 | 4.1 |  | 
16 | Brc1ccc2[nH]c(-c3cc4cc(Br)ccc4[nH]3)cc2c1 | 9.8 | 24.4 | 0.5 | 12.3 |  | 3 | 71 | 
17 | Brc1ccc2[nH]c(-c3cc4cc(Br)c(Br)cc4[nH]3)cc2c1 |  |  |  |  | 1 (≈ 2.13 µM) | 1.6 |  | 
18 | Brc1ccc2cc(-c3ccc(-c4cc5ccccc5[nH]4)cc3)[nH]c2c1 |  |  |  |  | >64 | 5.6 |  | 
19 | O=C(Cn1c(-c2cc3ccc(Br)cc3[nH]2)cc2cc(Br)ccc21)N1CCOCC1 |  |  |  |  | >64 | 6 |  | 
20 | O=C(O)Cn1c(-c2cc3ccc(Br)cc3[nH]2)cc2cc(Br)ccc21 |  |  |  |  | >64 | 11.1 |  | 
21 | Brc1ccc2cc(-c3cccc(-c4cc5ccccc5[nH]4)c3)[nH]c2c1 |  |  |  |  |  |  | 36 | 
22 | Brc1ccc2[nH]c(-c3cc4ccccc4[nH]3)cc2c1 |  |  |  |  |  |  | 36 | 
23 | Brc1ccc2cc(C#Cc3cc4ccc(Br)cc4[nH]3)[nH]c2c1 |  |  |  |  | >64 | 2.4 |  | 
24 | Brc1ccc2cc(-c3cc4cc(-c5ccccc5)ccc4[nH]3)[nH]c2c1 |  |  |  |  | >64 | 2.2 |  | 
25 | Brc1ccc2cc(C#Cc3cc4ccccc4[nH]3)[nH]c2c1 |  |  |  |  | >64 | 7.1 |  | 
26 | Brc1ccc2[nH]c(CCc3cc4ccc(Br)cc4[nH]3)cc2c1 |  |  |  |  | >64 | 6.3 |  | 
27 | Brc1cc2cc(-c3cc4ccccc4[nH]3)[nH]c2cc1Br |  |  |  |  |  |  | 39 | 
